Measured values as given in ChEMBL document CHEMBL1126126, “Development, synthesis, and biological evaluation of (-)-trans-(2S,5S)-2-[3-[(2-oxopropyl)sulfonyl]-4-n-propoxy-5-(3- hydroxypropoxy)-phenyl]-5-(3,4,5-trimethoxyphenyl)tetrahydrofuran, a potent orally active platelet-activating factor (PAF) antagonist and its water-soluble prodrug phosphate ester” (J Med Chem, 1992).
Values after ≈ are worked out from the molar mass of the structure shown. Active and inactive are the calls of the source. No cut-off for these calls is given here.

How the values were obtained:
[1] = biological target: T1, C5a anaphylatoxin chemotactic receptor 1 (Homo sapiens) (UniProt P21730); assay: (§1) Effect on uM; no effect
T1 sequence (whole entry): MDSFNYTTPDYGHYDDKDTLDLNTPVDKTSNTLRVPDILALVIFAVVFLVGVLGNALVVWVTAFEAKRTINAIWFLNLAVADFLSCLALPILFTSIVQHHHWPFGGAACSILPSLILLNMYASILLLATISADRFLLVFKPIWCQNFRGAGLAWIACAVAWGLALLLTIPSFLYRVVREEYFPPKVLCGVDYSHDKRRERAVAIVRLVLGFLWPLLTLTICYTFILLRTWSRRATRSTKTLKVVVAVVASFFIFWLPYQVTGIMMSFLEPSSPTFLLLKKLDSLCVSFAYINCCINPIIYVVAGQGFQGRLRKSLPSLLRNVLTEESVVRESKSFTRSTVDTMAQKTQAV

[2] = biological target: T2, Cysteinyl leukotriene receptor 1 (Cavia porcellus) (UniProt Q2NNR5); assay: as §1
T2 sequence (whole entry): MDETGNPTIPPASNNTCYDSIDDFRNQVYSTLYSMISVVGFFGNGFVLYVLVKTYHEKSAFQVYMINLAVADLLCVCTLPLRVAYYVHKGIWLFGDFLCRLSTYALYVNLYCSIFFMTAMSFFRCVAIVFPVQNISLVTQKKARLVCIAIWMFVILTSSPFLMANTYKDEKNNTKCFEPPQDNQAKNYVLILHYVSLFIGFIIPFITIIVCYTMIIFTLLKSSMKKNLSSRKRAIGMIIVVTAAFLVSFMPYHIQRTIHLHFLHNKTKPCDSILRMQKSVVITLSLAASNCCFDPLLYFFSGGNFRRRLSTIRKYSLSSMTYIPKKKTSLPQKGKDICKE

[3] = biological target: Leukotriene B4 receptor 1 (Homo sapiens) (UniProt Q15722); assay: as §1
Leukotriene B4 receptor 1 (Homo sapiens), sequence (Q15722 whole entry): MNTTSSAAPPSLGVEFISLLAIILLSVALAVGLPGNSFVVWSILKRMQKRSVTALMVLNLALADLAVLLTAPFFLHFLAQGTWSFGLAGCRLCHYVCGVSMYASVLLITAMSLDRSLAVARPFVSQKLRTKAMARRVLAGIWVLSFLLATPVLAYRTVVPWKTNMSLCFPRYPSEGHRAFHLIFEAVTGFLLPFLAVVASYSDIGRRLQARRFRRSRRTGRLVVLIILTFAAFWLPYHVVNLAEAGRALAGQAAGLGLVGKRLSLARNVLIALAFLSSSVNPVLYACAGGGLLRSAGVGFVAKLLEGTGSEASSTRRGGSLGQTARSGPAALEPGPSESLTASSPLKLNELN

[4] = Water solubility at pH 7.4; type: physicochemical
How it was run: (§2)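 Compound combined with buffered solution at the stated pH, sonicated, shaken 1 h and filtered. Filtrate concentration measured by UV against standards of known concentration; reported in mg/mL.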

[5] = biological target: Platelet-activating factor receptor (Homo sapiens, UniProt P25105); assay: Inhibition of the binding of [3H]C18-Platelet activating factor to human platelet membrane preparation
Platelet-activating factor receptor, sequence (P25105 whole entry): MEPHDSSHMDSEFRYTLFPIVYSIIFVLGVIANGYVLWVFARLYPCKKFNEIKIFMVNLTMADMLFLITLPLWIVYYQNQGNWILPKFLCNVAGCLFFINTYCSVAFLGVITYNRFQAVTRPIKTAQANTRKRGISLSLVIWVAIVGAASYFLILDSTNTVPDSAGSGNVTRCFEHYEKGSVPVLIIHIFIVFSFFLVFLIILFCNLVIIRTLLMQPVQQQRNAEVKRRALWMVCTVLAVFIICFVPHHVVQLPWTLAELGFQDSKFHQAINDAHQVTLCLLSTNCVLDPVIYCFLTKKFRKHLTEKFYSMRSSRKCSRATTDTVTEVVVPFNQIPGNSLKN

[6] = Water solubility at pH 5; type: physicochemical; how it was run: as §2
[7] = Water solubility at pH 6; type: physicochemical; how it was run: as §2
[8] = system: Rattus norvegicus; assay: Effect against PAF induced plasma level of N-acetyl-beta-D-glucosaminidase (NAGA) and plasma extravasation in male rat at a dose of 1 mg/kg by single administration after 6 hour; type: functional
[9] = system: Rattus norvegicus; assay: In vivo inhibitory activity against PAF induced plasma level of N-acetyl-beta-D-glucosaminidase (NAGA) and hematocrit (plasma extravasation) in male rat after p.o. administration; type: functional; details: po
[10] = system: Rattus norvegicus; assay: In vivo inhibitory activity against PAF induced plasma level of N-acetyl-beta-D-glucosaminidase (NAGA) and hematocrit (plasma extravasation) in female rat after p.o. administration; type: functional; details: po
[11] = system: Rattus norvegicus; assay: In vivo inhibitory activity against PAF induced plasma level of N-acetyl-beta-D-glucosaminidase (NAGA) and hematocrit (plasma extravasation) in male rat after i.v. administration; type: functional; details: iv
[12] = organism: Homo sapiens; assay: Inhibitory activity against PAF-induced aggregation of human platelets suspended in buffer [washed platelets (WP)]; type: functional
[13] = system: Angiotensin II receptor (Oryctolagus cuniculus); assay: Effect on uM; no effect
[14] = organism: Homo sapiens; assay: Inhibitory activity against PAF-induced aggregation of human platelets suspended in plasma; type: functional
[15] = system: Cavia porcellus; assay: In vivo inhibitory activity against PAF induced bronchoconstriction in female guinea pigs; type: functional; details: read-out: ID50 (the source's name)
[16] = system: Cavia porcellus; assay: In vivo inhibitory activity against PAF induced bronchoconstriction in male guinea pigs; type: functional; details: read-out: ID50 (the source's name)
[17] = Water solubility was determined; type: ADME; how it was run: as §2

Row | inhibition [2] | inhibition [3] | solubility [6] [µg/mL] | solubility [7] [µg/mL] | IC50 [14] [nM] | solubility [17] [µg/mL] | SMILES | inhibition [1] | IC50 [5] [nM] | ED50 [9] [mg/kg] | ED50 [10] [mg/kg] | ED50 [11] [mg/kg] | ED50 [16] [mg/kg] | further results
1 | inactive | inactive |  |  |  |  | CCCOc1c(OCCCOP(=O)([O-])O)cc([C@@H]2CC[C@@H](c3cc(OC)c(OC)c(OC)c3)O2)cc1S(=O)(=O)CC(C)=O.[K+] | inactive |  |  |  |  |  | solubility [4]: > 30000 µg/mL
2 |  |  |  |  |  |  | CCCOc1c(OC)cc([C@H]2CC[C@H](c3cc(OC)c(OC)c(OC)c3)O2)cc1S(C)(=O)=O (single isomer, unassigned) |  | 9 |  |  |  |  | 
3 | inactive | inactive | 5500 (≈ 8920 µM) | 800 (≈ 1300 µM) |  |  | CCCOc1c(OCCCn2ccnc2)cc([C@@H]2CC[C@@H](c3cc(OC)c(OC)c(OC)c3)O2)cc1S(=O)(=O)CC(C)=O | inactive |  |  |  |  |  | 
4 | inactive | inactive | 5400 (≈ 8490 µM) | 900 (≈ 1420 µM) | 19 |  | CCCOc1c(OCCCN2CCOCC2)cc([C@@H]2CC[C@@H](c3cc(OC)c(OC)c(OC)c3)O2)cc1S(=O)(=O)CC(C)=O | inactive | 2.5 | 0.15 | 0.2 | 0.037 | 0.06 | inhibition in vivo at 1 mg/kg [8]: 60%; IC50 [12]: 1 nM; inhibition [13]: inactive; ED50 [15]: 0.04 mg/kg
5 | inactive | inactive |  |  |  | 100 (≈ 176 µM) | CCCOc1c(OCCCO)cc([C@@H]2CC[C@@H](c3cc(OC)c(OC)c(OC)c3)O2)cc1S(=O)(=O)CC(C)=O | inactive |  |  |  |  |  | 
6 |  |  |  |  | 55 | 2 (≈ 3.92 µM) | CCCOc1c(OC)cc([C@@H]2CC[C@@H](c3cc(OC)c(OC)c(OC)c3)O2)cc1S(=O)(=O)CCO |  |  | 2.3 | 0.1 | 0.1 | 0.19 | 
